# Measured values pooled from the literature.
# Protocols differ between the studies behind these lines.
# Target: Serine/threonine-protein kinase N2 (PKN2, Homo sapiens, UniProt Q16513)
Compound,assay,system,conditions,endpoint,result
Cc1cc(NC(=O)c2cccc3cc(-c4cccc5[nH]nc(N)c45)ccc23)ccc1F,"enzyme activity, inhibitor",,0.1 µM,activity vs control,101%
c1ccc(CNc2nc(N3CCOc4ccccc43)nc3c2CCCC3)cc1,"target engagement in cells, inhibitor, chemoproteomics",,20 mM,inhibition,9.1%
CCN(CC)CCNC(=O)c1c(C)[nH]c(/C=C2\C(=O)Nc3ccc(F)cc32)c1C,"enzyme activity, inhibitor",,0.3 µM,inhibition,24%
CCCCN(CCCC)C(=O)CN1C[C@H](c2cc(OC)c3c(c2)OCO3)[C@@H](C(=O)O)[C@@H]1CC(C)(C)CCC,"cell-free assay, competition with immobilised ligand",,1 µM,remaining binding,100%
CCCOc1ccc(OC)c(F)c1C(=O)c1ccc(C(=O)N[C@@H]2CNC[C@H]2NC(=O)c2ccc3[nH]ncc3c2)cc1,"enzyme activity, inhibitor",,10 µM,remaining activity,-1%
Oc1cccc(-c2nc(N3CCOCC3)c3oc4ncccc4c3n2)c1,"enzyme activity, inhibitor",,10 µM,remaining activity,71%
CCC(=O)N[C@H]1CC[C@@H](C(=O)N(C)c2ccc(-c3nc4ccccc4o3)cc2)C1,"cell-free assay, competition with immobilised ligand",,1 µM,remaining binding,100%
Cc1ccc(C(=O)Nc2ccc(CN3CCN(C)CC3)c(C(F)(F)F)c2)cc1C#Cc1cnc2cccnn12,"enzyme activity, inhibitor",,23.5 nM,remaining activity,99%
Nc1nc(NC2CCCCC2)sc1C(=O)c1ccccc1,"enzyme activity, inhibitor",,10 µM,remaining activity,98%
COc1cc(Nc2cnc(C#N)c(O[C@H](C)CN(C)C)n2)ncc1-c1cnn(C)c1,"enzyme activity, inhibitor, radiometric",,10 µM,remaining activity,86%
O=C1NC(=O)c2cc(Nc3ccc(F)cc3)c(Nc3ccc(F)cc3)cc21,cell-free assay,,0.5 µM,remaining signal,102%
Cc1sc(C(=O)NC2COC2)cc1-n1cc(NC(=O)Nc2c(F)cccc2Cl)cn1,"enzyme activity, inhibitor",,10 µM,remaining activity,87.1%
CNCc1ccc(-c2cc(-c3nc(-c4ccc(S(=O)(=O)C(C)C)cc4)cnc3N)on2)cc1,"enzyme activity, inhibitor",,2 µM,inhibition,82%
CN1CCC2(CC1)NC(=O)c1c(c3ccc(Cl)c(Cl)c3n1C)C2C#N (racemic),"thermal stability, DSF",,10 µM,ΔTm,2.5 °C
Cc1cc(-n2nc(Cc3cc(F)cc(C(F)(F)F)c3)nc2C)ccc1C(N)=O,"cell-free assay, competition with immobilised ligand",,1 µM,remaining binding,100%
Cn1c2c(Cl)c(Cl)ccc2c2cc[nH]c(=O)c21,"thermal stability, DSF",,10 µM,ΔTm,1.3 °C
Cc1ccc(NC(=O)c2ccc(CN3CCN(C)CC3)cc2)cc1Nc1nc(-c2cccnc2)cs1,cell-free assay,,0.5 µM,remaining signal,108%
Cc1ccc(Nc2nccc(N(C)c3ccc4c(C)n(C)nc4c3)n2)cc1S(N)(=O)=O,"enzyme activity, inhibitor",,10 µM,inhibition,34%
COc1cc(-c2cc(-c3ccc(N4CCNCC4)cc3)cnc2C)cc(OC)c1OC,"enzyme activity, inhibitor",,1 µM,inhibition,1%
CNC(=O)c1cc(Oc2ccc(NC(=O)Nc3ccc(Cl)c(C(F)(F)F)c3)cc2)ccn1,"enzyme activity, inhibitor",,0.3 µM,inhibition,10%
CCN1CCN(Cc2ccc(NC(=O)c3ccc(C)c(Oc4ccnc5[nH]ccc45)c3)cc2C(F)(F)F)CC1,"target engagement in cells, inhibitor, chemoproteomics",Huh-7,10 µM,inhibition,-10.5%
O=C(Nc1cnn(-c2csc(C(=O)NC3COC3)c2)c1)Nc1ccccc1Cl,"enzyme activity, inhibitor",,5 µM,remaining activity,112%
COc1ccc2c(O[C@@H]3C[C@H]4C(=O)N[C@]5(C(=O)O)CC5/C=C\CCCCC[C@H](NC(=O)OC5CCCC5)C(=O)N4C3)cc(-c3csc(NC(=O)C(C)C)n3)nc2c1C (some centres unmarked),"cell-free assay, competition with immobilised ligand",,1 µM,remaining binding,67%
Nc1ncnc2occ(-c3ccc(NC(=O)Nc4cc(C(F)(F)F)ccc4F)cc3)c12,"cell-free assay, inhibitor",,20 µM,remaining signal,58%
FC(F)c1nc2ccccc2n1-c1nc(N2CCOCC2)nc(N2CCOCC2)n1,"enzyme activity, inhibitor",,10 µM,remaining activity,82%
Nc1nc(Nc2ccccc2)sc1C(=O)c1c(F)cccc1F,"enzyme activity, inhibitor",,10 µM,remaining activity,57%
CCN(CC)c1ccc(C2=NNC(=O)CC2C)cc1[N+](=O)[O-] (centres unmarked),"enzyme activity, inhibitor",,10 µM,remaining activity,94%
Cc1cc(C)c(-n2ccn3nc(-c4cccnc4)cc23)cc1NC(=O)c1cc(C#N)cc(S(F)(F)(F)(F)F)c1,"cell-free assay, competition with immobilised ligand",,0.1 µM,remaining binding,100%
CC(C)(C)c1nc2c(s1)c1nc(N)ncc1c1ccc(NS(=O)(=O)c3c(F)cccc3F)c(F)c12,"enzyme activity, inhibitor, radiometric",,1 µM,remaining activity,91%
Cc1nc(Cc2cccc(C(F)(F)F)c2)sc1-c1ccc(C(N)=O)nc1,"cell-free assay, competition with immobilised ligand",,1 µM,remaining binding,91%
COc1cccc2c(NCc3ccccc3)nc(-n3c(N)nc4ccccc43)nc12,"target engagement in cells, inhibitor, chemoproteomics",,20 mM,inhibition,-3.6%
O=C(Nc1cnc(Oc2ccc(F)cc2)nc1)N1CCc2ncccc2[C@@H]1c1ccc(F)cc1,"cell-free assay, competition with immobilised ligand",,1 µM,remaining binding,78%
Cc1ccc(NC(=O)c2ccc(C)c(C(F)(F)F)c2)cc1C#Cc1nn(C2CCC(O)CC2)c2ncnc(N)c12 (centres unmarked),cell-free assay,,10 µM,remaining signal,97%
N#CCCc1ccc2c(c1)-c1[nH]c3ccc([N+](=O)[O-])cc3c1CC(=O)N2,cell-free assay,,0.5 µM,remaining signal,77.9%
O=c1nc(-c2ccccn2)sc2ccccc12,"binding, competition with immobilised ligand",,1 µM,remaining binding,100%
